Test results taken from ChEMBL document CHEMBL5678806, “NMS-P937, an orally available, specific small-molecule polo-like kinase 1 inhibitor with antitumor activity in solid and hematologic malignancies” (Mol Cancer Ther, 2012).
The source made the active and inactive calls. The calls are words filed in the database; no cut-off is given here.

Columns and labels:
[1] = tested on: NCI-H838; test: Antiproliferative activity against human NCI-H838 cells assessed as inhibition of cell growth incubated for 72 hrs by cell-titer glo assay; assay type: functional, cell-based; settings: NCI-H838, 72 h
Outline: (§1)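 Cells from ATCC or ECACC, kept in supplier-recommended medium with 1% penicillin-streptomycin at 37°C, 5% CO₂. Seeded at 10,000–30,000/cm² (adherent) or 100,000/mL (nonadherent) in medium with 10% fetal calf serum. Dosed after 24 h in duplicate with serial dilutions. Viable cells read by CellTiter-Glo 72 h later. IC50 from sigmoidal fit. At least two independent experiments.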

[2] = target: Fibroblast growth factor receptor 4 (Homo sapiens) (UniProt P22455); test: Inhibition of N-terminal His6-tagged recombinant human FGFR4 (442 to 755 residues) expressed in baculovirus infected Sf21 cells assessed as residual activity at 1 uM relative to control
Sequence of Fibroblast growth factor receptor 4 (Homo sapiens) (P22455 22-802 limits assumed): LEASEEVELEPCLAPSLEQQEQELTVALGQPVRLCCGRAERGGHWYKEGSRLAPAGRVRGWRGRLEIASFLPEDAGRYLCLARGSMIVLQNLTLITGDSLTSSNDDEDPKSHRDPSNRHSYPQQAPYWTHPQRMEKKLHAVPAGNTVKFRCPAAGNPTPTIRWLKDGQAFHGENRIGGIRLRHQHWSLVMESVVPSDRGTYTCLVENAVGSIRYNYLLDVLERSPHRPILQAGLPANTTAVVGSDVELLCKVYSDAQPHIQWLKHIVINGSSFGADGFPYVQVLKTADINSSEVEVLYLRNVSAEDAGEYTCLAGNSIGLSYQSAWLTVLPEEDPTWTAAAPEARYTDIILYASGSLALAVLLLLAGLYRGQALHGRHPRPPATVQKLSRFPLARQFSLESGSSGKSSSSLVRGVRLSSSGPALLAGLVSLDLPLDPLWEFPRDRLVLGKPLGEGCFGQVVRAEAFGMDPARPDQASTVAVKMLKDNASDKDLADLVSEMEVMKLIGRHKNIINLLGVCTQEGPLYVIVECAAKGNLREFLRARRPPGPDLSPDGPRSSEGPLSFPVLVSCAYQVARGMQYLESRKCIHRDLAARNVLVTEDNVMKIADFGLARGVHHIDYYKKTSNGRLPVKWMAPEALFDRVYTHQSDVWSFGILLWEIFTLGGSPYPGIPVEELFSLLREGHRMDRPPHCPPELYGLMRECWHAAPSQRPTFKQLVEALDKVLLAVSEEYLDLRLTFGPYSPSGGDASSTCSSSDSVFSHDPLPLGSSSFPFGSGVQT

[3] = Oral bioavailability in Sprague-Dawley rat at 10 mg/kg by LC-MS analysis; assay type: ADME, organism-based; settings: in vivo
[4] = target: Inhibitor of nuclear factor kappa-B kinase subunit beta (Homo sapiens, UniProt O14920); test: Inhibition of IKK2 (unknown origin) in presence of [gamma-33P]ATP
Sequence of Inhibitor of nuclear factor kappa-B kinase subunit beta (O14920 whole entry): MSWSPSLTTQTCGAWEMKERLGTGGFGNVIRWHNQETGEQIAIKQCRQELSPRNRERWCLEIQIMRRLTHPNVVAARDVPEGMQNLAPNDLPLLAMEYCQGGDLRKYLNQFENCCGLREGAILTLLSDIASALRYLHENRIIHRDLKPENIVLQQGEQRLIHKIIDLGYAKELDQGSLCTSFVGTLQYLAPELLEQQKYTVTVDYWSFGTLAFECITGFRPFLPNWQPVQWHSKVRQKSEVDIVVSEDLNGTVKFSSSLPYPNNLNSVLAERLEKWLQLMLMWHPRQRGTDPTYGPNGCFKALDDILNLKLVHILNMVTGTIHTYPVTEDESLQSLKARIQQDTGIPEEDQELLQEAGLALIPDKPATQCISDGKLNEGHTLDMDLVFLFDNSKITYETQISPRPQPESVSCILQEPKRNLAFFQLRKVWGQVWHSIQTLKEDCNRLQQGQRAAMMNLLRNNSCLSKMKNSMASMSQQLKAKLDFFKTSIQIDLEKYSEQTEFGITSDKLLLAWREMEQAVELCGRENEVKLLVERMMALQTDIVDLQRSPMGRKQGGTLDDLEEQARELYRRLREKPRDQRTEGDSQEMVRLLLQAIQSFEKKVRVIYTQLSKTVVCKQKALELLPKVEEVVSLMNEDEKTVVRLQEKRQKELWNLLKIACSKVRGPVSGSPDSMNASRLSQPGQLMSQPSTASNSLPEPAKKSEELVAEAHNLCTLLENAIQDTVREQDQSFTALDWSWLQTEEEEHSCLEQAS

[5] = Cmax in male cynomolgus monkey at 5 mg/kg, iv by LC-MS analysis; assay type: ADME, organism-based, Macaca fascicularis; settings: in vivo
[6] = Plasma concentration in nu/nu mouse xenografted with human HL-60 cells at 60 mg/kg, po administered for 10 days relative to control; assay type: ADME, organism-based; settings: time 10 day
[7] = tested on: U2OS; test: Induction of apoptosis in human U2OS cells assessed as colocalization of cells by measuring Histone H3 phosphorylation on Ser10 incubated for 24 hrs by DRAQ 5 staining based high content imaging assay relative to control; assay type: functional
[8] = target: Tyrosine-protein kinase Fer (Homo sapiens) (UniProt P16591); test: Inhibition of N-terminal His6 tagged recombinant human Fer (541 to end residues) expressed in baculovirus infected Sf21 cells assessed as residual activity at 0.1 uM relative to control
[9] = tested on: HCT-116; test: Antiproliferative activity against human HCT-116 cells assessed as inhibition of cell growth incubated for 72 hrs by cell-titer glo assay; assay type: functional, cell-based; settings: HCT-116, 72 h
Outline: (§2)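 Cells seeded at 10,000–30,000/cm² (adherent) or 100,000/mL (nonadherent) in medium with 10% fetal calf serum; after 24 h, treated in duplicate with serial dilutions for 72 h. Viable cell number read by CellTiter-Glo luminescence; IC50 from sigmoidal fit; at least two independent experiments.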

[10] = tested on: T98G; test: Antiproliferative activity against human T98G cells assessed as inhibition of cell growth incubated for 72 hrs by cell-titer glo assay; assay type: functional, cell-based
[11] = target: Serine/threonine-protein kinase SIK1 (Homo sapiens) (UniProt P57059); test: Inhibition of N-terminal 6His-tagged recombinant human SIK (1 to 281 residues) expressed in baculovirus infected Sf21 cells assessed as residual activity at 1 uM relative to control
Sequence of Serine/threonine-protein kinase SIK1 (Homo sapiens) (P57059 whole entry, the tested form may be a part): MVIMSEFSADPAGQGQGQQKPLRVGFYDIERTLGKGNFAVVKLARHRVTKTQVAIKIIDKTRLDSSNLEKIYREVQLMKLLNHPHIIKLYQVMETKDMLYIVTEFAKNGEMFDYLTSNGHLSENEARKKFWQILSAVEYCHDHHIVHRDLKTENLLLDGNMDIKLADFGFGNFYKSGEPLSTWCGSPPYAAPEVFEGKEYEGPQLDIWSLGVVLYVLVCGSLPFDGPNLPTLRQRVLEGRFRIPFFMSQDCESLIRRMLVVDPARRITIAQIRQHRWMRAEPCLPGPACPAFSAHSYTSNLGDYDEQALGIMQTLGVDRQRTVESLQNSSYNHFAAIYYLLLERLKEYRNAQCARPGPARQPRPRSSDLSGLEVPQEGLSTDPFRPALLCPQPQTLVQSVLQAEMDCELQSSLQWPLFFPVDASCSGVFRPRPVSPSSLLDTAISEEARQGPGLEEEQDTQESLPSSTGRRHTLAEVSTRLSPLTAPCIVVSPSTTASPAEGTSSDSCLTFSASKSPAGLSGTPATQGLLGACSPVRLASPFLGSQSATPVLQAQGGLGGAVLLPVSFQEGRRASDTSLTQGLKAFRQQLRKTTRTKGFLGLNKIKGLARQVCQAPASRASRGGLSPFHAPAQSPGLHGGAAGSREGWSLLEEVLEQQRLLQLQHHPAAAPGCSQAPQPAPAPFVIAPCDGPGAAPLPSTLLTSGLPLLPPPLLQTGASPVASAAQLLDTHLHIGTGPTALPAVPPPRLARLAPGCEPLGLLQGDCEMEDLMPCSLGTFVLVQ

[12] = tested on: LS174T; test: Antiproliferative activity against human LS174T cells assessed as inhibition of cell growth incubated for 72 hrs by cell-titer glo assay; assay type: functional, cell-based; outline: as §2
[13] = tested on: HCC1419; test: Antiproliferative activity against human HCC1419 cells assessed as inhibition of cell growth incubated for 72 hrs by cell-titer glo assay; assay type: functional, cell-based; settings: HCC1419, 72 h; outline: as §2
[14] = target: Calcium/calmodulin-dependent protein kinase type II subunit gamma (Homo sapiens) (UniProt Q13555); test: Inhibition of N-terminal 6His-tagged recombinant human CaMKIIgamma (1 to 330 residues) expressed in baculovirus infected Sf21 cells assessed as residual activity at 0.1 uM relative to control
Sequence of Calcium/calmodulin-dependent protein kinase type II subunit gamma (Homo sapiens) (Q13555 whole entry, the tested form may be a part): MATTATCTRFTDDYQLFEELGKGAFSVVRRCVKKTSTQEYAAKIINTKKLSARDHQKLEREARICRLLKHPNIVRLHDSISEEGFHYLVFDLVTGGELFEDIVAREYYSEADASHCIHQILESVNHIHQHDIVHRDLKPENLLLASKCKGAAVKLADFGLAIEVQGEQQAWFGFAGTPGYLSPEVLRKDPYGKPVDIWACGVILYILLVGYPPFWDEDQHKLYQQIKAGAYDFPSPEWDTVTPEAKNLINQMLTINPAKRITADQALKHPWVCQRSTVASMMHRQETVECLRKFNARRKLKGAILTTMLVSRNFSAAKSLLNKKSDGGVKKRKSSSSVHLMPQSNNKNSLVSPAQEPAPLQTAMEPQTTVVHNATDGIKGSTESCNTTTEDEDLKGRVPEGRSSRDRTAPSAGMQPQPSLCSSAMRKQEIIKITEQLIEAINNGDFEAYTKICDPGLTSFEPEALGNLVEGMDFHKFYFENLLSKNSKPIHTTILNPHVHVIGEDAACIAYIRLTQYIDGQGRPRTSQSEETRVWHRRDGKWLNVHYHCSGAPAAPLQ

[15] = tested on: UACC-257; test: Antiproliferative activity against human UACC-257 cells assessed as inhibition of cell growth incubated for 72 hrs by cell-titer glo assay; assay type: functional, cell-based; settings: UACC-257, 72 h
[16] = Cmax in Sprague-Dawley rat at 10 mg/kg, iv by LC-MS analysis; assay type: ADME, organism-based; settings: in vivo
[17] = target: ALK tyrosine kinase receptor (Homo sapiens) (UniProt Q9UM73); test: Inhibition of N-terminal His6-tagged recombinant human ALK (1058 to end residues) expressed in baculovirus infected Sf21 cells assessed as residual activity at 1 uM relative to control
Sequence of ALK tyrosine kinase receptor (Homo sapiens) (Q9UM73 19-1620 limits assumed): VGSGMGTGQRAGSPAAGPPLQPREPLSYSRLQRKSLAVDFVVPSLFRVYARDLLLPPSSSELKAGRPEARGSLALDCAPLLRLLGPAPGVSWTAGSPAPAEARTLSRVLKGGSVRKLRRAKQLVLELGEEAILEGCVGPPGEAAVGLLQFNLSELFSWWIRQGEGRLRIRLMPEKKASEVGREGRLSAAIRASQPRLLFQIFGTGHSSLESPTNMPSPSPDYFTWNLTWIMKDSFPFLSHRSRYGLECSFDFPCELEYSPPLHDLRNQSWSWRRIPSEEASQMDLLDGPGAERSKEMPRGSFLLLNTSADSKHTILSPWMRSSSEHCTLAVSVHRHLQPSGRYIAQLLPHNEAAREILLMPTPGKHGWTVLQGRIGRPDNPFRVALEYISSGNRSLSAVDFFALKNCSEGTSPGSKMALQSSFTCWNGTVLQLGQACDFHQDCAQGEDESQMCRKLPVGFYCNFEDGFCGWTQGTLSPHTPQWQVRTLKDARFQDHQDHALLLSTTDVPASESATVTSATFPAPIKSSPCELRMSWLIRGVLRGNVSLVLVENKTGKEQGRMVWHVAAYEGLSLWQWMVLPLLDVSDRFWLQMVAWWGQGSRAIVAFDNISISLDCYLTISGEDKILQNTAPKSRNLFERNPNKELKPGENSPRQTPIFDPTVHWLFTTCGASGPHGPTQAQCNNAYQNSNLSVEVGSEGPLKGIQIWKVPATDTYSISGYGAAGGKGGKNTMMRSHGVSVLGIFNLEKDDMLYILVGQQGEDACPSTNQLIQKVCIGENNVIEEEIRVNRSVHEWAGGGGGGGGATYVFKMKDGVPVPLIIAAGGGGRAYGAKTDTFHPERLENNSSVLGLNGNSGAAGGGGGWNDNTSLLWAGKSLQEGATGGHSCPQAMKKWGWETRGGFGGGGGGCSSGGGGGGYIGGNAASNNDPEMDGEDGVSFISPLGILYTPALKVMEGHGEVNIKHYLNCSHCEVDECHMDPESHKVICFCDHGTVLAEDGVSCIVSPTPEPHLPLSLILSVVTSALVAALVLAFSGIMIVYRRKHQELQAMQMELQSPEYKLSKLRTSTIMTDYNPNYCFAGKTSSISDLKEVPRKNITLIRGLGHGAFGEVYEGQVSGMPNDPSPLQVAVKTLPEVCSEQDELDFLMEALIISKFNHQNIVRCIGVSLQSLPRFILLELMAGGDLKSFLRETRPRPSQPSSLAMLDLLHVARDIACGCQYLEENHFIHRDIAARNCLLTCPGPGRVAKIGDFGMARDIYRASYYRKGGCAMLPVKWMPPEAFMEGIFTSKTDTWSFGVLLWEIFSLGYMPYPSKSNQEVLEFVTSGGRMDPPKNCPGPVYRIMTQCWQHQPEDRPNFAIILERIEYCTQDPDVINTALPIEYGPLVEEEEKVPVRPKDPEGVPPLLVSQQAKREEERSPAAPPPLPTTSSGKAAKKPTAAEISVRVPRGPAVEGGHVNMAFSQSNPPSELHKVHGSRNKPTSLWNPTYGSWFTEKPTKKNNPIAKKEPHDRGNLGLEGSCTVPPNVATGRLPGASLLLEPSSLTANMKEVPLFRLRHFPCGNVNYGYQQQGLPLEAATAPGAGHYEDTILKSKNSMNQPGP

[18] = Toxicity in nu/nu mouse xenografted with human HCT-116 cells assessed as body weight loss at 45 mg/kg, iv administered for 3 days; assay type: organism-based; settings: in vivo, 72 h, time 3 day
[19] = Half-life in Sprague-Dawley rat at 10 mg/kg, po by LC-MS analysis; assay type: ADME, organism-based; settings: in vivo
[20] = Antiproliferative activity against human GM14788 cells assessed as inhibition of cell growth incubated for 72 hrs by cell-titer glo assay; assay type: functional, cell-based; settings: GM14788, 72 h; outline: as §2
[21] = tested on: HCT-116; test: Antitumor activity against human HCT-116 cells xenografted in nu/nu mouse assessed as tumor growth inhibition at 60 mg/kg, po administered for 8 days relative to control; assay type: functional; settings: HCT-116, 192 h, time 8 day, read-out: TGI
[22] = target: CDK6/cyclin D3 (Homo sapiens) (UniProt P30281+Q00534); test: Inhibition of N-terminal His6-tagged full-length human CDK6/N-terminal GST-tagged full-length human cyclinD3 expressed in Sf21 cells assessed as residual activity at 0.1 uM relative to control
[23] = target: Tyrosine-protein kinase ZAP-70 (Homo sapiens) (UniProt P43403); test: Inhibition of C-terminal His6 tagged recombinant human full length ZAP-70 expressed in Sf21 cells assessed as residual activity at 0.1 uM relative to control
Sequence of Tyrosine-protein kinase ZAP-70 (Homo sapiens) (P43403 whole entry): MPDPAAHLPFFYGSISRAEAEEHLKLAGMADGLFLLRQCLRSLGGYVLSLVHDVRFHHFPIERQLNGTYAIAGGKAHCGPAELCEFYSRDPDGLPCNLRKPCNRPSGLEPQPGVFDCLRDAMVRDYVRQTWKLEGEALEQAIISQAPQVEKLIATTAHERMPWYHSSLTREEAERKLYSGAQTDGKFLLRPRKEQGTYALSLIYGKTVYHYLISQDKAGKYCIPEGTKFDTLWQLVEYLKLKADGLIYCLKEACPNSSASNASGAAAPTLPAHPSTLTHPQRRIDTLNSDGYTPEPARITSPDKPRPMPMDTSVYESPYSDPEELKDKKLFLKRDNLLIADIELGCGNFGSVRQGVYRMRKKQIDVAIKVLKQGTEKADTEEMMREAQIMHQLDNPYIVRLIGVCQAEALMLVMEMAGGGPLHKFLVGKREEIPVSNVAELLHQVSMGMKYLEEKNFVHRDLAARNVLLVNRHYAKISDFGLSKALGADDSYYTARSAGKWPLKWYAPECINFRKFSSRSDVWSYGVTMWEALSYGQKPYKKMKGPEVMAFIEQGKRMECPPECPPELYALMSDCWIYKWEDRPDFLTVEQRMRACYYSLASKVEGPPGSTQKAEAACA

[24] = Clearance in Beagle dog at 5 mg/kg, iv by LC-MS analysis; assay type: ADME, organism-based, Canis lupus familiaris; settings: in vivo
[25] = Antiproliferative activity against human CL-11 cells assessed as inhibition of cell growth incubated for 72 hrs by cell-titer glo assay; assay type: functional, cell-based; settings: CL-11, 72 h
Outline: (§3)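 Cells seeded 10,000–30,000/cm² (adherent) or 100,000/mL (suspension) in medium with 10% fetal calf serum; after 24 h treated in duplicate with serial dilutions for 72 h. Viable cells read by CellTiter-Glo luminescence; IC50 from sigmoidal fit; at least two independent experiments.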

[26] = tested on: SUD4; test: Antiproliferative activity against human SU-DHL-4 cells assessed as inhibition of cell growth incubated for 72 hrs by cell-titer glo assay; assay type: functional, cell-based; settings: SU-DHL-4, 72 h
[27] = Cmax in Beagle dog at 5 mg/kg, iv by LC-MS analysis; assay type: ADME, organism-based, Canis lupus familiaris; settings: in vivo
[28] = Antiproliferative activity against human A2780cis cells assessed as inhibition of cell growth incubated for 72 hrs by cell-titer glo assay; assay type: functional, cell-based; outline: as §3
[29] = Antiproliferative activity against human SUPM2 cells assessed as inhibition of cell growth incubated for 72 hrs by cell-titer glo assay; assay type: functional, cell-based; settings: SUP-M2, 72 h
[30] = Tmax in nu/nu mouse at 10 mg/kg, po by LC-MS analysis; assay type: ADME, organism-based; settings: in vivo
[31] = tested on: A2780; test: Antitumor activity against human A2780 cells xenografted in nu/nu mouse assessed as tumor growth inhibition at 60 mg/kg, po administered for 10 days; settings: time 10.0 day
[32] = tested on: NCI-H146; test: Antiproliferative activity against human NCI-H146 cells assessed as inhibition of cell growth incubated for 72 hrs by cell-titer glo assay; assay type: functional, cell-based; settings: NCI-H146, 72 h; outline: as §1

`CN1CCN(c2ccc(OC(F)(F)F)c(Nc3ncc4c(n3)-c3c(c(C(N)=O)nn3CCO)CC4)c2)CC1` [ONVANSERTIB] gave an IC50 [1] of 119 nM, an Activity [2] of 90% and an F [3] of 100%. The IC50 [4] was over 10000 nM, the Cmax [5] was 3000 nM and the concentration at 240 h [6] was 433 nM. The Activity [7] was 13%, the Activity [8] was 125% and the IC50 [9] was 86 nM. It also gave an IC50 [10] of 228 nM, an Activity [11] of 93% and an IC50 [12] of 164 nM. For the same compound, the IC50 [13] was 42 nM, the Activity [14] was 123% and the IC50 [15] was 441 nM. The Cmax [16] was 6800 nM, the Activity [17] was 133% and the Activity [18] was “Toxic”. The half-life [19] was 3.1 h, the IC50 [20] was 82 nM and the inhibition in vivo at 60 mg/kg [21] was 79%. For the same compound, the Activity [22] was 114%, the Activity [23] was 88% and the clearance [24] was 43.8 mL/min/kg. For the same compound, the IC50 [25] was 139 nM, the IC50 [26] was 56 nM and the Cmax [27] was 1700 nM. It also gave an IC50 [28] of 48 nM, an IC50 [29] of 43 nM and a Tmax [30] of 0.4 h. For the same compound, the TGI [31] was “Active” and the IC50 [32] was 339 nM.
